The source made the active and inactive calls. The calls are words filed in the database; no cut-off is given here.
How the values were obtained:
Homo sapiens [1] = species: Homo sapiens; assay: Inhibition of human recombinant NAE assessed as inhibition of NEDD8-UbcH12 complex formation at <10 nM after 1.5 hrs by Western blot analysis
Procedure, shortened: (§1)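 Cell-free gel assay. Purified human recombinant E1 incubated with its matching Ub/Ubl and E2 in 50 mM HEPES pH 7.4, 5 mM MgCl2, 1–20 μM ATP. Inhibitor at 0, 0.001, 0.01, 0.1, 1 or 10 μM, 1.5 h at room temperature. Products resolved by SDS-PAGE, immunoblotted and detected by ECL; densitometry used for semiquantitation.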

Homo sapiens [2] = species: Homo sapiens; assay: Inhibition of human recombinant NAE assessed as inhibition of NEDD8-UbcH12 complex formation at >10 nM after 1.5 hrs by Western blot analysis; procedure, shortened: as §1
Homo sapiens [3] = species: Homo sapiens; assay: Inhibition of human recombinant NAE assessed as inhibition of NEDD8-UbcH12 complex formation at 0.001 to 10 uM after 1.5 hrs by Western blot analysis; procedure, shortened: as §1
Homo sapiens [4] = species: Homo sapiens; assay: Inhibition of human recombinant UAE assessed as inhibition of UbcH6-Ub complex formation at 0.001 to 10 uM after 1.5 hrs by Western blot analysis; procedure, shortened: as §1
[5] = target: SUMO-activating enzyme (Homo sapiens) (UniProt Q9UBE0+Q9UBT2); assay: Inhibition of human recombinant SAE1/2 assessed as inhibition of SUMO1-UbcH9 complex formation at 0.001 to 10 uM after 1.5 hrs by Western blot analysis; type: protein-complex assay; procedure, shortened: as §1
[6] = target: Ubiquitin-like modifier-activating enzyme 5 (Homo sapiens) (UniProt Q9GZZ9); assay: Inhibition of human recombinant UBA5 assessed as inhibition of […]-UFM1 complex formation at 10 uM after 1.5 hrs by Western blot analysis; procedure, shortened: as §1
K562 = assay: Antiproliferative activity against human K562 cells after 72 hrs by CellTiter-Glo assay; type: functional, cell-based; details: K562, 72 h
Procedure, shortened: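 K562 leukemia cells exposed to increasing concentrations for 72 h; growth and viability read by CellTiter-Glo luminescence.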

Homo sapiens [7] = species: Homo sapiens; assay: Inhibition of human recombinant NAE assessed as inhibition of NEDD8-UbcH12 complex formation at 10 nM after 1.5 hrs by Western blot analysis; procedure, shortened: as §1
Homo sapiens [8] = species: Homo sapiens; assay: Inhibition of human recombinant NAE assessed as inhibition of NEDD8-UbcH12 complex formation at 1 nM after 1.5 hrs by Western blot analysis; procedure, shortened: as §1

Ubiquitin-like modifier-activating enzyme 5 (Homo sapiens), sequence (Q9GZZ9 whole entry): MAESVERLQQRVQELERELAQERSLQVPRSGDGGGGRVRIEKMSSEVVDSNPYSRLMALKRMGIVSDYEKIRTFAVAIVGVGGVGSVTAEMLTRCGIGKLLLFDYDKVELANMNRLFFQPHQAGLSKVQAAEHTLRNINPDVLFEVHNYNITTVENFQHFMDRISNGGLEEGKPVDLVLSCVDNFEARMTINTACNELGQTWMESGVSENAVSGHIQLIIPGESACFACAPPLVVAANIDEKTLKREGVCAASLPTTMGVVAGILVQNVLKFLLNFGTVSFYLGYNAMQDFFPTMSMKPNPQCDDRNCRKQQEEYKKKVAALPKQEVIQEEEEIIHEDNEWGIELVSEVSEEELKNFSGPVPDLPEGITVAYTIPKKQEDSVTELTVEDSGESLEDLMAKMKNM

| SMILES | inhibition (Homo sapiens [1]) | inhibition (Homo sapiens [2]) | inhibition (Homo sapiens [3]) | inhibition (Homo sapiens [4]) | inhibition [5] | inhibition [6] | EC50 (K562) | inhibition (Homo sapiens [7]) | inhibition (Homo sapiens [8]) |
| --- | --- | --- | --- | --- | --- | --- | --- | --- | --- |
| NS(=O)(=O)OC[C@@H]1C[C@@H](n2ccc3c(N[C@H]4CCc5ccccc54)ncnc32)C[C@@H]1O [PEVONEDISTAT] |  |  | Active | Active | Active | inactive | 108 nM |  |  |
| NS(=O)(=O)OC[C@H]1O[C@@H](n2cnc3c(N4CCC5CCCCC5C4)ncnc32)[C@H](O)[C@@H]1O (stereo partly drawn) | inactive |  | Active | Active | Active | inactive | > 1000 nM |  |  |
| NS(=O)(=O)OC[C@H]1O[C@@H](n2cnc3c(NCCc4cccs4)ncnc32)[C@H](O)[C@@H]1O |  |  | Active | Active | Active | inactive | 559 nM |  |  |
| CN(Cc1ccco1)c1ncnc2c1ncn2[C@@H]1O[C@H](COS(N)(=O)=O)[C@@H](O)[C@H]1O | inactive | Active | Active | Active | Active | inactive | > 1000 nM |  |  |
| CN(Cc1ccccc1)c1ncnc2c1ncn2[C@@H]1O[C@H](COS(N)(=O)=O)[C@@H](O)[C@H]1O | inactive |  |  |  |  |  |  |  |  |
| NS(=O)(=O)OC[C@H]1O[C@@H](n2cnc3c(NC4CCCCCCC4)ncnc32)[C@H](O)[C@@H]1O |  |  |  |  |  |  | 380 nM |  |  |
| CC(C)CC(C)Nc1ncnc2c1ncn2[C@@H]1O[C@H](COS(N)(=O)=O)[C@@H](O)[C@H]1O (stereo partly drawn) |  |  | Active | Active | Active | inactive |  |  |  |
| CC(C)(C)CC(C)(C)Nc1ncnc2c1ncn2[C@@H]1O[C@H](COS(N)(=O)=O)[C@@H](O)[C@H]1O |  |  | Active | Active | Active | inactive | > 1000 nM | inactive |  |
| NS(=O)(=O)OC[C@H]1O[C@@H](n2cnc3c(N4CCOCC4)ncnc32)[C@H](O)[C@@H]1O | inactive |  |  |  |  |  |  |  |  |
| CCCCN(CCCC)c1ncnc2c1ncn2[C@@H]1O[C@H](COS(N)(=O)=O)[C@@H](O)[C@H]1O | inactive |  | Active | Active | Active | inactive |  |  |  |
| NS(=O)(=O)OC[C@H]1O[C@@H](n2cnc3c(NCC4COCCOCCOCCOCCO4)ncnc32)[C@H](O)[C@@H]1O (stereo partly drawn) |  |  | Active | Active | Active | inactive | > 1000 nM |  |  |
| CCN(CC)c1ncnc2c1ncn2[C@@H]1O[C@H](COS(N)(=O)=O)[C@@H](O)[C@H]1O | inactive |  | Active | Active | Active | inactive |  |  |  |
| NS(=O)(=O)OC[C@H]1O[C@@H](n2cnc3c(N[C@@H]4C[C@H]5CCC4C5)ncnc32)[C@H](O)[C@@H]1O |  |  | Active | Active | Active | inactive |  |  |  |
| NS(=O)(=O)OC[C@H]1O[C@@H](n2cnc3c(Nc4ccccc4)ncnc32)[C@H](O)[C@@H]1O |  |  | Active | Active | Active | inactive |  |  |  |
| CCN(c1ncnc2c1ncn2[C@@H]1O[C@H](COS(N)(=O)=O)[C@@H](O)[C@H]1O)C(C)C | inactive | Active |  |  |  |  |  |  |  |
| Nc1ncnc2c1ncn2[C@@H]1O[C@H](COS(N)(=O)=O)[C@@H](O)[C@H]1O |  |  |  |  |  |  |  |  | < 16% |
| NS(=O)(=O)OC[C@H]1O[C@@H](n2cnc3c(NCc4ccoc4)ncnc32)[C@H](O)[C@@H]1O |  | Active |  |  |  |  |  | 100% |  |
| NS(=O)(=O)OC[C@H]1O[C@@H](n2cnc3c(NCC4CCCO4)ncnc32)[C@H](O)[C@@H]1O (stereo partly drawn) |  |  | Active | Active | Active | inactive | > 1000 nM |  |  |
| NS(=O)(=O)OC[C@H]1O[C@@H](n2cnc3c(NCc4cccs4)ncnc32)[C@H](O)[C@@H]1O |  |  | Active | Active | Active | inactive | 114 nM | 100% |  |

Further lines, results first:

| inhibition (Homo sapiens [1]) | inhibition (Homo sapiens [2]) | inhibition (Homo sapiens [3]) | inhibition (Homo sapiens [4]) | inhibition [5] | inhibition [6] | EC50 (K562) | inhibition (Homo sapiens [7]) | inhibition (Homo sapiens [8]) | SMILES |
| --- | --- | --- | --- | --- | --- | --- | --- | --- | --- |
| inactive | Active |  |  |  |  |  |  |  | CCCCN(C)c1ncnc2c1ncn2[C@@H]1O[C@H](COS(N)(=O)=O)[C@@H](O)[C@H]1O |
|  | Active | Active | Active | Active | inactive |  |  |  | CC(C)Nc1ncnc2c1ncn2[C@@H]1O[C@H](COS(N)(=O)=O)[C@@H](O)[C@H]1O |
|  |  | Active | Active | Active | inactive | > 1000 nM | < 25% |  | CCC(C)Nc1ncnc2c1ncn2[C@@H]1O[C@H](COS(N)(=O)=O)[C@@H](O)[C@H]1O (stereo partly drawn) |
|  |  | Active | Active | Active | inactive |  | < 63% | inactive | CCCNc1ncnc2c1ncn2[C@@H]1O[C@H](COS(N)(=O)=O)[C@@H](O)[C@H]1O |
|  |  |  |  |  |  |  | < 76% | inactive | CNc1ncnc2c1ncn2[C@@H]1O[C@H](COS(N)(=O)=O)[C@@H](O)[C@H]1O |
| inactive |  |  |  |  |  |  |  |  | CCCCN(CC)c1ncnc2c1ncn2[C@@H]1O[C@H](COS(N)(=O)=O)[C@@H](O)[C@H]1O |
|  |  | Active | Active | Active | inactive | 929 nM | < 29% |  | CC(C)(C)CCNc1ncnc2c1ncn2[C@@H]1O[C@H](COS(N)(=O)=O)[C@@H](O)[C@H]1O |
|  |  | Active | Active | Active | inactive | 203 nM |  |  | CCCCCC(C)Nc1ncnc2c1ncn2[C@@H]1O[C@H](COS(N)(=O)=O)[C@@H](O)[C@H]1O (stereo partly drawn) |
|  | Active |  |  |  |  |  |  | < 58% | CCCCNc1ncnc2c1ncn2[C@@H]1O[C@H](COS(N)(=O)=O)[C@@H](O)[C@H]1O |
|  |  | Active | Active | Active | inactive |  |  |  | NS(=O)(=O)OC[C@H]1O[C@@H](n2cnc3c(NCCCn4ccnc4)ncnc32)[C@H](O)[C@@H]1O |
|  |  | Active | Active | Active | inactive | 132 nM |  | inactive | CCCCCCCNc1ncnc2c1ncn2[C@@H]1O[C@H](COS(N)(=O)=O)[C@@H](O)[C@H]1O |
|  |  |  |  |  |  | > 1000 nM |  |  | COCCNc1ncnc2c1ncn2[C@@H]1O[C@H](COS(N)(=O)=O)[C@@H](O)[C@H]1O |
|  |  |  |  |  |  | 181 nM |  | < 62% | CCCCCNc1ncnc2c1ncn2[C@@H]1O[C@H](COS(N)(=O)=O)[C@@H](O)[C@H]1O |

— ChEMBL document CHEMBL2016531, “Identification of NAE Inhibitors Exhibiting Potent Activity in Leukemia Cells: Exploring the Structural Determinants of NAE Specificity” (ACS Med Chem Lett, 2011)
